According to paper PMC3178889 (Nature neuroscience, 2011):
Entries after “also recorded” stand apart in the source; their conditions may differ. No end group written: not given here. *: point of attachment. Myristoyl = CCCCCCCCCCCCCC(=O)*; Lauroyl = CCCCCCCCCCCC(=O)*

Experiments:
binding of Tα to UNC119 = tested on: binding of Tα to UNC119; set-up: species or system bovine; settings: GST-UNC119 pulldown from retina lysate in the presence of peptide; immunoblot
human UNC119 = human UNC119 (Homo sapiens, UniProt Q13432); test: Isothermal titration calorimetry; type: binding; settings: ITC; for binding relative to the lauroyl Tα peptide: compared with lauroyl-GAGASAEEKH
GST-UNC119 = GST-UNC119 pulldown of proteins from retina lysates or HEK cells; type: binding, bovine
rod photoreceptors = settings: passive diffusion after light activation; cited from earlier work
Tα = test: GST-UNC119B pulldown from bovine retina lysate; type: binding; settings: unpublished results of the authors
transducin = settings: absence of rhodopsin; cited from earlier work
[1] = tested on: GTPase activity of Tα (purified Tαβγ); test: GTPase activity of purified Tαβγ in the presence of depleted ROS membranes; type: biochemical
In short: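 Purified native transducin (Tαβγ) reconstituted with depleted rod outer segment membranes, which carry rhodopsin and a trace of residual transducin. […] Components (transducin, UNC119, depleted membranes) checked by SDS-PAGE.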

GAGASAEEKH
competition for binding of Tα to UNC119 (binding of Tα to UNC119): did not

Lauroyl-GAGASAEEKH
competition for binding of Tα to UNC119 (binding of Tα to UNC119): competes for binding

Lauroyl-GSCQSNENSE
binding relative to the lauroyl Tα peptide (human UNC119; listed as Lauroyl-ODR-3): more than one order of magnitude weaker | binding relative to the lauroyl Tα peptide (human UNC119; listed as ODR-3 N-terminal peptide): lower affinity interaction

Myristoyl-GAGASAEEKH
interaction with recombinant human UNC119 (human UNC119): tight binding | number of binding sites (human UNC119; one-site model): single site

Tα(G2A): Tα with G2 replaced with alanine, a mutation preventing Tα acylation
interaction with GST-UNC119 in pulldown of protein expressed in HEK cells (GST-UNC119; bovine Tα or Tα(G2A) expressed in HEK cells, anti-Tα blot): does not interact; also recorded: did not interact

Tα: rod photoreceptor transducin α-subunit
interaction with GST-UNC119 in pulldown from retina lysate (GST-UNC119; bovine or mouse retina lysate, Coomassie/LC-MS/MS or immunoblot): UNC119 interacts with Tα; also recorded: is pulled down | t1/2 of light-induced translocation to the inner segment (rod photoreceptors): 3 to 5 min

Tβγ: transducin βγ subunits
t1/2 of light-induced translocation to the inner segment (rod photoreceptors): approximately 12 min

UNC119B: isoform encoded by UNC119B gene, 61% similar and 52% identical to UNC119
pulldown of Tα by GST-UNC119B (Tα): pulls down Tα from bovine retina lysate

transducin: purified native heterotrimeric transducin
GTP/GDP exchange rate constant (transducin): 10^−4 /sec | Kcat of GTPase ([1]; depleted ROS membranes reconstituted with transducin): 1.5 moles GTPhydrolyzed/mol transducin/min | GTPase activity rate of the reconstituted system ([1]; purified Tαβγ in the presence of ROS membranes, Fig. 5C red line): 1.5 mole GTP/min
